pEC50, pIC50, pKd: −log10 of the molar value.
Key:
Quadruplex DNA [1] = test: Stabilization of human Tel26 G4 quadruplex DNA assessed as thermal stability by measuring difference in melting temperature t1/2 by circular dichroism spectroscopy; assay type: nucleic-acid assay
Quadruplex DNA [2] = test: Stabilization of c-kit1 G4 quadruplex d(DNA AGGGAGGGCGCTGGGAGGAGGG) DNA (unknown origin) assessed as thermal stability by measuring difference in melting temperature t1/2 by circular dichroism spectroscopy (reference value: 54 +/- 0.5 degC); assay type: nucleic-acid assay
Quadruplex DNA [3] = test: Stabilization of c-kit2 G4 quadruplex d(CGGGCGGGCGCTAGGGAGGGT) DNA (unknown origin) assessed as thermal stability by measuring difference in melting temperature t1/2 by circular dichroism spectroscopy (reference value: 61.5 +/- 0.5 degC); assay type: nucleic-acid assay
Quadruplex DNA [4] = test: Stabilization of c-myc G4 quadruplex d(TTAGGGTTAGGGTTAGGGTTAGGGTT) DNA (unknown origin) assessed as thermal stability by measuring difference in melting temperature t1/2 by circular dichroism spectroscopy (reference value: 72 +/- 0.5 degC); assay type: nucleic-acid assay
[5] = Stabilization of d(CGC GAA TTC GCG TIT CGC GAA TTC GCG) DNA hairpin (unknown origin) assessed as thermal stability by measuring difference in melting temperature t1/2 by circular dichroism spectroscopy (reference value: 75.4 +/- 0.2 degC)
Outline: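 CD melting of 15 μM annealed hairpin duplex in 5 mM K phosphate pH 7.0 with 20 mM KCl, with or without ligand at 2 molar equiv added to the folded DNA. The signal was followed at 252 nm from 20 to 100 °C at 1 °C/min, with T1/2 taken from a curve fit. ΔT1/2 is relative to DNA alone; duplicate runs, averaged.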

[6] = Stabilization of F-c-kit1-T (unknown origin) assessed as difference in melting temperature t1/2 in presence of d(CGC GAA TTC GCG TIT CGC GAA TTC GCG) DNA hairpin (unknown origin) measured at 1:15 G4 to hairpin DNA ratio by FRET assay
Outline: (§1)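 FRET melting of 0.2 μM prefolded FAM/TAMRA dual-labelled c-kit1 G4 in 5 mM K phosphate pH 7.0 with 20 mM KCl. Ligand was added at 2 molar equiv, with unlabelled hairpin competitor at 3 or 10 μM final (15 or 50 equiv relative to G4). FAM emission was read at 520 nm (excitation 492 nm) while heating at 0.2 °C/min over 15–90 °C. ΔT1/2 is relative to no ligand; at least duplicate, averaged.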

[7] = Stabilization of F-c-kit1-T (unknown origin) assessed as difference in melting temperature t1/2 in presence of d(CGC GAA TTC GCG TIT CGC GAA TTC GCG) DNA hairpin (unknown origin) measured at 1:50 G4 to hairpin DNA ratio by FRET assay; outline: as §1
Quadruplex DNA [8] = test: Stabilization of F-c-kit1-T quadruplex DNA (unknown origin) by measuring difference in melting temperature t1/2 by FRET assay; assay type: nucleic-acid assay
Outline: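 FRET melting of 0.2 μM prefolded FAM/TAMRA-labelled c-kit1 in 5 mM potassium phosphate pH 7.0 with 20 mM KCl, with ligand at 2 molar equiv. Unlabelled hairpin competitor added at 3 or 10 μM (15 or 50 equiv). FAM emission at 520 nm (excitation 492 nm) followed from 15 to 90 °C at 0.2 °C/min. ΔT1/2 versus no ligand. At least duplicate.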

Quadruplex DNA [9] = test: Displacement of thiazole orange from c-kit1 G4 quadruplex d(DNA AGGGAGGGCGCTGGGAGGAGGG) DNA (unknown origin) assessed as relative affinity by fluorescent intercalator displacement assay; assay type: nucleic-acid assay
Outline: (§2)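 G4 DNA at 0.25 μM with 0.5 μM thiazole orange in 5 mM potassium phosphate pH 7.0 containing 20 mM KCl (LiCl for c-myc), 20 °C. Ligand titrated from 0.5 to 20 molar equiv with 3 min equilibration per addition. Excitation 485 nm, emission 500–650 nm. %displacement = 100 − (F/F0×100); DC50 is the concentration displacing 50% TO. Duplicate titrations.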

Quadruplex DNA [10] = test: Displacement of thiazole orange from c-kit2 G4 quadruplex d(CGGGCGGGCGCTAGGGAGGGT) DNA (unknown origin) assessed as relative affinity by fluorescent intercalator displacement assay; assay type: nucleic-acid assay; outline: as §2
Quadruplex DNA [11] = test: Displacement of thiazole orange from c-myc G4 quadruplex d(TTAGGGTTAGGGTTAGGGTTAGGGTT) DNA (unknown origin) assessed as relative affinity by fluorescent intercalator displacement assay; assay type: nucleic-acid assay; outline: as §2
Quadruplex DNA [12] = test: Binding affinity to c-kit1 G4 quadruplex d(DNA AGGGAGGGCGCTGGGAGGAGGG) DNA (unknown origin) assessed as dissociation constant by Microscale thermophoresis analysis; assay type: nucleic-acid assay
Outline: (§3)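 MST with Cy5.5-labelled G4 oligonucleotide held at 20 nM, folded in 5 mM potassium phosphate pH 7.0 with 20 mM KCl plus 0.1% Tween. Ligand in 1:2 serial dilution mixed 1:1 with DNA, 20% DMSO final. Kd taken from binding curves.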

Quadruplex DNA [13] = test: Binding affinity to c-kit2 G4 quadruplex d(CGGGCGGGCGCTAGGGAGGGT) DNA (unknown origin) assessed as dissociation constant by Microscale thermophoresis analysis; assay type: nucleic-acid assay; outline: as §3
Quadruplex DNA [14] = test: Binding affinity toc-myc G4 quadruplex d(TTAGGGTTAGGGTTAGGGTTAGGGTT) DNA (unknown origin) assessed as dissociation constant by Microscale thermophoresis analysis; assay type: nucleic-acid assay; outline: as §3
[15] = Cytotoxicity against mouse MNMCA1 cells assessed as cell survival preincubated for 24 hrs with compound further incubated for 48 hrs in drug free medium by MTT assay; assay type: functional, cell-based
Outline: (§4)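 Exponentially growing cells seeded and treated 24 h after seeding with increasing concentrations for 24 h. Cells then recovered 48 h in drug-free medium. MTT added for 1 h at 37 °C, formazan dissolved in DMSO, absorbance read at 540 nm. IC50 from linear regression. Means ± SEM of two independent experiments in triplicate.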

U2OS [16] = test: Cytotoxicity against human U2OS cells assessed as cell survival preincubated for 24 hrs with compound further incubated for 48 hrs in drug free medium by MTT assay; assay type: functional, cell-based; outline: as §4
Quadruplex DNA [17] = test: Stabilization of G4 quadruplex DNA in human U2OS cells assessed as BG4 foci formation by measuring fold increase in G4 structure at 10 uM by immunofluorescence microscopy; assay type: cell-based
Outline: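 U2OS cells on coverslips treated for […]. Fixed in methanol/acetic acid 3:1, permeabilized with 0.1% Triton X-100, blocked in 2% milk. Stained with 0.5 μg BG4 for 2 h, then anti-FLAG and Alexa Fluor 488 secondary. Signal quantified as fold over untreated.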

U2OS [18] = test: Induction of DNA damage in human U2OS cells assessed as increase in gammaH2AX phosphorylation at S139 incubated for 24 hrs by immunofluorescence microscopy; assay type: functional, cell-based; conditions: read-out: IC50 (the source's name)
Outline: (§5)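 U2OS cells treated 24 h. Fixed with 4% formaldehyde, permeabilized with 0.5% Triton X-100, blocked with 8% BSA, stained with anti-γH2AX (1:500) and Alexa Fluor 594 secondary, DAPI counterstain. Fluorescence microscopy signal quantified as fold over untreated.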

U2OS [19] = test: Induction of DNA damage in human U2OS cells assessed as fold increase in gammaH2AX phosphorylation at […] by measuring fold change at 10 uM incubated for 24 hrs by immunofluorescence microscopy; assay type: functional; outline: as §5
[20] = Genotoxicity in mouse MNMCA1 cells assessed as induction of micronuclei formation measured after 24 hrs by DAPI staining based analysis; assay type: toxicity, cell-based; conditions: mnmca1, 24 h
[21] = Genotoxicity in mouse MNMCA1 cells assessed as induction of micronuclei formation at 1 uM incubated for 24 hrs by measuring fold change by DAPI staining based analysis; assay type: toxicity, cell-based; conditions: mnmca1, 24 h

Structure (SMILES)	ΔTm (Quadruplex DNA [1])	ΔTm (Quadruplex DNA [2])	ΔTm (Quadruplex DNA [3])	ΔTm (Quadruplex DNA [4])	ΔTm [5]	other results
N=C(N)N/N=C/c1c(-c2ccccc2)nc2n1ccc1nc(-c3ccc(Cl)cc3)c(/C=N/NC(=N)N)n12	5 °C	21.4 °C	> 30 °C	17.6 °C	2.3 °C	–
C(=N\NC1=NCCN1)/c1c(-c2ccsc2)nc2n1ccc1nc(-c3ccsc3)c(/C=N/NC3=NCCN3)n12	3.8 °C	10.3 °C	14.9 °C	4.7 °C	2 °C	–
Cc1ccc(-c2nc3n(ccc4nc(-c5ccc(C)cc5)c(/C=N/NC5=NCCN5)n43)c2/C=N/NC2=NCCN2)cc1	4.5 °C	17.1 °C	26.5 °C	8.5 °C	2.4 °C	–
Clc1ccc(-c2nc3n(ccc4nc(-c5ccccc5)c(/C=N/NC5=NCCN5)n43)c2/C=N/NC2=NCCN2)cc1	6.6 °C	17.7 °C	19.2 °C	10.6 °C	1.2 °C	ΔTm [6]: 24.8 °C; ΔTm [7]: 23.8 °C; ΔTm (Quadruplex DNA [8]): 26.6 °C; pIC50 (Quadruplex DNA [9]): 5.92; pIC50 (Quadruplex DNA [10]): 5.85; pIC50 (Quadruplex DNA [11]): 5.89; pKd (Quadruplex DNA [12]): 7.15; pKd (Quadruplex DNA [13]): 6.30; pKd (Quadruplex DNA [14]): 5.92
Cc1ccc(-c2nc3n(ccc4nc(-c5ccccc5)c(/C=N/NC5=NCCN5)n43)c2/C=N/NC2=NCCN2)cc1	6.2 °C	21.4 °C	> 30 °C	13.1 °C	2.2 °C	–
Cc1ccc(-c2nc3n(ccc4nc(-c5ccc(C)cc5)c(/C=N/NC5=NCCN5)n43)c2C=O)cc1	1.3 °C	3.8 °C	6.8 °C	1.5 °C	0 °C	–
Cc1ccc(-c2nc3n(ccc4nc(-c5ccccc5)c(/C=N/NC(=N)N)n43)c2/C=N/NC(=N)N)cc1	6.3 °C	25.2 °C	> 30 °C	16.9 °C	3.2 °C	–
Cc1ccc(-c2nc3ccn4c(/C=N/NC5=NCCN5)c(-c5ccccc5)nc4n3c2/C=N/NC2=NCCN2)cc1	5.3 °C	15.2 °C	> 30 °C	9.1 °C	1.1 °C	pIC50 [15]: 4.54; ΔTm [6]: 21.4 °C; ΔTm [7]: 20.2 °C; ΔTm (Quadruplex DNA [8]): 22.4 °C; pIC50 (Quadruplex DNA [9]): 5.89; pIC50 (Quadruplex DNA [10]): 5.92; pIC50 (Quadruplex DNA [11]): 5.89; pKd (Quadruplex DNA [12]): 6.92; pKd (Quadruplex DNA [13]): 6.89; pIC50 (U2OS [16]): 3.97; fold change (FC) (Quadruplex DNA [17]): 2.4; pEC50 (U2OS [18]): 4.00; fold change (FC) (U2OS [19]): 1.45; fold change (FC) [20]: 0.4
N=C(N)N/N=C/c1c(-c2ccc(Cl)cc2)nc2n1ccc1nc(-c3ccc(Cl)cc3)c(/C=N/NC(=N)N)n12	4.1 °C	11.1 °C	> 30 °C	11.4 °C	2.9 °C	–
Clc1ccc(-c2nc3n(ccc4nc(-c5ccc(Cl)cc5)c(/C=N/NC5=NCCN5)n43)c2/C=N/NC2=NCCN2)cc1	3.3 °C	9.6 °C	13.7 °C	5.5 °C	3.5 °C	–
Cc1ccc(-c2nc3n(ccc4nc(-c5ccc(C)cc5)c(/C=N/NC(=N)N)n43)c2/C=N/NC(=N)N)cc1	5.5 °C	18.5 °C	> 30 °C	15.6 °C	4.1 °C	–
O=Cc1c(-c2ccccc2)nc2n1ccc1nc(-c3ccccc3)c(/C=N/NC3=NCCN3)n12	–	–	–	–	–	pIC50 [15]: 5.64; pIC50 (U2OS [16]): 5.40; pEC50 (U2OS [18]): 5.40; fold change (FC) (U2OS [19]): 1.55; fold change (FC) [21]: 2.5
Clc1ccc(-c2nc3ccn4c(/C=N/NC5=NCCN5)c(-c5ccccc5)nc4n3c2/C=N/NC2=NCCN2)cc1	6.3 °C	15.5 °C	22 °C	7.4 °C	1.2 °C	pIC50 [15]: 4.63; ΔTm [6]: 21.4 °C; ΔTm [7]: 19.6 °C; ΔTm (Quadruplex DNA [8]): 24.6 °C; pIC50 (Quadruplex DNA [9]): 5.57; pIC50 (Quadruplex DNA [10]): 5.77; pIC50 (Quadruplex DNA [11]): 5.74; pKd (Quadruplex DNA [12]): 6.42; pKd (Quadruplex DNA [13]): 6.31; pKd (Quadruplex DNA [14]): 5.52; pIC50 (U2OS [16]): 4.69; fold change (FC) (Quadruplex DNA [17]): 0.77; pEC50 (U2OS [18]): 4.70; fold change (FC) (U2OS [19]): 1.37; fold change (FC) [20]: 0.4
Cc1ccc(-c2nc3n(ccc4nc(-c5ccc(C)cc5)c(/C=N/NC(=N)N)n43)c2C=O)cc1	2.1 °C	6.1 °C	16.2 °C	4.6 °C	2.3 °C	–
Cc1ccc(-c2nc3n(ccc4nc(-c5ccccc5)c(/C=N/NC(=N)N)n43)c2C=O)cc1	3.8 °C	6.6 °C	20.8 °C	3.1 °C	1.2 °C	–
N=C(N)N/N=C/c1c(-c2ccsc2)nc2ccn3c(C=O)c(-c4ccsc4)nc3n12	4.8 °C	16.1 °C	25.2 °C	9.1 °C	2.7 °C	–
N=C(N)N/N=C/c1c(-c2ccc(Cl)cc2)nc2n1ccc1nc(-c3ccccc3)c(/C=N/NC(=N)N)n12	8.3 °C	20.1 °C	> 30 °C	14.3 °C	2.6 °C	–
N=C(N)N/N=C/c1c(-c2ccccc2)nc2ccn3c(C=O)c(-c4ccccc4)nc3n12	4.3 °C	11.2 °C	24.2 °C	5.8 °C	1.7 °C	pIC50 [15]: 5.72; ΔTm [6]: 21.6 °C; ΔTm [7]: 22.2 °C; ΔTm (Quadruplex DNA [8]): 22 °C; pKd (Quadruplex DNA [12]): 6.52; pKd (Quadruplex DNA [13]): 6.43; pKd (Quadruplex DNA [14]): 5.15; pIC50 (U2OS [16]): 5.59; pEC50 (U2OS [18]): 5.62; fold change (FC) (U2OS [19]): 2.32; fold change (FC) [21]: 2.5
NCCOc1cc(C(=O)Nc2cc(OCCN)c3ccccc3n2)nc(C(=O)Nc2cc(OCCN)c3ccccc3n2)c1 [PYRIDOSTATIN]	–	–	–	–	–	pIC50 [15]: 4.57
